Here are results for nine compounds from ChEMBL document CHEMBL4219132, “Sulfamic acid promoted one-pot synthesis of phenanthrene fused-dihydrodibenzo-quinolinones: Anticancer activity, tubulin polymerization inhibition and apoptosis inducing studies” (Bioorg Med Chem, 2018).

Molecules are shown by their SMILES.

One experiment deals with HCT-116. Nature of the experiment: Cytotoxicity against human HCT116 cells assessed as cell growth inhibition after 48 hrs by MTT assay. The experiment is classed as functional, cell-based. As to conditions: HCT-116, 48 h. In outline: (§1)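 MTT assay. Cells were seeded at 1×10^4 per well in their medium with 10% FBS and allowed 24 h at 37 °C. Compound diluted in medium was added alongside a vehicle control and left for 48 h. MTT (0.5 mg/mL) was then added for 4 h, formazan dissolved in DMSO, and absorbance read at 570 nm. IC50 is the concentration inhibiting 50% of cells.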
Regarding `COc1cc2c3c(c4cc(OC)c(OC)cc4c2cc1OC)C(c1sccc1C)CC(=O)N3` (stereo not drawn), the IC50 is above 20 µM.
For `COc1cc2c3c(c4cc(OC)c(OC)cc4c2cc1OC)C(c1ccc(C)cc1)CC(=O)N3` (stereo not drawn), the 50% inhibitory concentration (IC50) was above 20 µM.
Regarding `COc1cc2c3c(c4cc(OC)c(OC)cc4c2cc1OC)C(c1cccs1)CC(=O)N3` (stereo not drawn), the IC50 was 13.8 µM.
Take `COc1cc2c3c(c4cc(OC)c(OC)cc4c2cc1OC)C(c1ccc2c(c1)OCCO2)CC(=O)N3` (stereo not drawn): the IC50 was above 20 µM.
The same measure, in the same setting: as for `COc1cc2c3c(c4cc(OC)c(OC)cc4c2cc1OC)C(c1cccc(C(F)(F)F)c1)CC(=O)N3` (stereo not drawn), the figure is 15.4 µM.
Still for that read-out and setting: as for `COc1cc2c3c(c4cc(OC)c(OC)cc4c2cc1OC)C(c1ccc(F)cc1)CC(=O)N3` (stereo not drawn), the figure is 16.2 µM; as for `COc1cc2c3c(c4cc(OC)c(OC)cc4c2cc1OC)C(c1cccc(Br)c1)CC(=O)N3` (stereo not drawn), above 20 µM.
The same measure, in the same setting: as for `COc1cc([C@@H]2c3cc4c(cc3[C@@H](O[C@@H]3O[C@@H]5CO[C@@H](C)O[C@H]5[C@H](O)[C@H]3O)[C@H]3COC(=O)[C@H]23)OCO4)cc(OC)c1O` [ETOPOSIDE], the figure is 2.6 µM.
On to `COc1cc2c3c(c4cc(OC)c(OC)cc4c2cc1OC)C(c1ccc(F)c(F)c1)CC(=O)N3` (stereo not drawn), for which the IC50 stood at 13.4 µM.

The next experiment deals with A549. Nature of the experiment: Cytotoxicity against human A549 cells assessed as cell growth inhibition after 48 hrs by MTT assay. The experiment is classed as functional, cell-based. The settings on record: A549, 48 h. A digest of the protocol: as §1
As to `COc1cc2c3c(c4cc(OC)c(OC)cc4c2cc1OC)C(c1sccc1C)CC(=O)N3` (stereo not drawn), the IC50 is 15.4 µM.
The same measure, in the same setting: as for `COc1cc2c3c(c4cc(OC)c(OC)cc4c2cc1OC)C(c1ccc(C)cc1)CC(=O)N3` (stereo not drawn), the figure is 16.7 µM; as for `COc1cc2c3c(c4cc(OC)c(OC)cc4c2cc1OC)C(c1cccs1)CC(=O)N3` (stereo not drawn), 8.5 µM.
Take `COc1cc2c3c(c4cc(OC)c(OC)cc4c2cc1OC)C(c1ccc2c(c1)OCCO2)CC(=O)N3` (stereo not drawn): the IC50 stood at 7.95 µM.
Same read-out and setting: as for `COc1cc2c3c(c4cc(OC)c(OC)cc4c2cc1OC)C(c1cccc(C(F)(F)F)c1)CC(=O)N3` (stereo not drawn), the figure is 5.03 µM; as for `COc1cc2c3c(c4cc(OC)c(OC)cc4c2cc1OC)C(c1ccc(F)cc1)CC(=O)N3` (stereo not drawn), 6.29 µM.
Same read-out and setting: the same measure for `COc1cc2c3c(c4cc(OC)c(OC)cc4c2cc1OC)C(c1cccc(Br)c1)CC(=O)N3` (stereo not drawn): above 20 µM; for `COc1cc([C@@H]2c3cc4c(cc3[C@@H](O[C@@H]3O[C@@H]5CO[C@@H](C)O[C@H]5[C@H](O)[C@H]3O)[C@H]3COC(=O)[C@H]23)OCO4)cc(OC)c1O` [ETOPOSIDE]: 3.25 µM; for `COc1cc2c3c(c4cc(OC)c(OC)cc4c2cc1OC)C(c1ccc(F)c(F)c1)CC(=O)N3` (stereo not drawn): 7.78 µM.

The test system of the next experiment is DU-145. Kind of experiment: Cytotoxicity against human DU145 cells assessed as cell growth inhibition after 48 hrs by MTT assay. The experiment is classed as functional, cell-based. The settings on record: DU-145, 48 h. In outline:
as §1
Regarding `COc1cc2c3c(c4cc(OC)c(OC)cc4c2cc1OC)C(c1sccc1C)CC(=O)N3` (stereo not drawn), the IC50 came out at 19.6 µM.
The same measure, in the same setting: as for `COc1cc2c3c(c4cc(OC)c(OC)cc4c2cc1OC)C(c1ccc(C)cc1)CC(=O)N3` (stereo not drawn), the figure is 16.9 µM; as for `COc1cc2c3c(c4cc(OC)c(OC)cc4c2cc1OC)C(c1cccs1)CC(=O)N3` (stereo not drawn), above 20 µM.
Same read-out and setting: the same measure for `COc1cc2c3c(c4cc(OC)c(OC)cc4c2cc1OC)C(c1ccc2c(c1)OCCO2)CC(=O)N3` (stereo not drawn): above 20 µM.
Same read-out and setting: as for `COc1cc2c3c(c4cc(OC)c(OC)cc4c2cc1OC)C(c1cccc(C(F)(F)F)c1)CC(=O)N3` (stereo not drawn), the figure is 6.19 µM; as for `COc1cc2c3c(c4cc(OC)c(OC)cc4c2cc1OC)C(c1ccc(F)cc1)CC(=O)N3` (stereo not drawn), 11.1 µM; as for `COc1cc2c3c(c4cc(OC)c(OC)cc4c2cc1OC)C(c1cccc(Br)c1)CC(=O)N3` (stereo not drawn), 18.5 µM.
`COc1cc([C@@H]2c3cc4c(cc3[C@@H](O[C@@H]3O[C@@H]5CO[C@@H](C)O[C@H]5[C@H](O)[C@H]3O)[C@H]3COC(=O)[C@H]23)OCO4)cc(OC)c1O` [ETOPOSIDE]: the IC50 amounted to 2.13 µM.
On the same count and under the same terms, as for `COc1cc2c3c(c4cc(OC)c(OC)cc4c2cc1OC)C(c1ccc(F)c(F)c1)CC(=O)N3` (stereo not drawn), the figure is above 20 µM.

A further experiment has as its system PC-3. Nature of the experiment: Cytotoxicity against human PC3 cells assessed as cell growth inhibition after 48 hrs by MTT assay. The experiment is classed as functional, cell-based. As to conditions: PC-3, 48 h. In outline:
as §1
In the case of `COc1cc2c3c(c4cc(OC)c(OC)cc4c2cc1OC)C(c1sccc1C)CC(=O)N3` (stereo not drawn), the IC50 is above 20 µM.
On the same count and under the same terms, as for `COc1cc2c3c(c4cc(OC)c(OC)cc4c2cc1OC)C(c1ccc(C)cc1)CC(=O)N3` (stereo not drawn), the figure is above 20 µM; as for `COc1cc2c3c(c4cc(OC)c(OC)cc4c2cc1OC)C(c1cccs1)CC(=O)N3` (stereo not drawn), above 20 µM.
As to `COc1cc2c3c(c4cc(OC)c(OC)cc4c2cc1OC)C(c1ccc2c(c1)OCCO2)CC(=O)N3` (stereo not drawn), the IC50 came to 18.4 µM.
The same measure, in the same setting: as for `COc1cc2c3c(c4cc(OC)c(OC)cc4c2cc1OC)C(c1cccc(C(F)(F)F)c1)CC(=O)N3` (stereo not drawn), the figure is 18.5 µM; as for `COc1cc2c3c(c4cc(OC)c(OC)cc4c2cc1OC)C(c1ccc(F)cc1)CC(=O)N3` (stereo not drawn), 19.9 µM; as for `COc1cc2c3c(c4cc(OC)c(OC)cc4c2cc1OC)C(c1cccc(Br)c1)CC(=O)N3` (stereo not drawn), above 20 µM.
On the same count and under the same terms, as for `COc1cc([C@@H]2c3cc4c(cc3[C@@H](O[C@@H]3O[C@@H]5CO[C@@H](C)O[C@H]5[C@H](O)[C@H]3O)[C@H]3COC(=O)[C@H]23)OCO4)cc(OC)c1O` [ETOPOSIDE], the figure is 5.4 µM; as for `COc1cc2c3c(c4cc(OC)c(OC)cc4c2cc1OC)C(c1ccc(F)c(F)c1)CC(=O)N3` (stereo not drawn), above 20 µM.

The next experiment relates to HT-29. Kind of experiment: Cytotoxicity against human HT-29 cells assessed as cell growth inhibition after 48 hrs by MTT assay. The experiment is classed as functional, cell-based. The settings on record: HT-29, 48 h. In outline: as §1
Regarding `COc1cc2c3c(c4cc(OC)c(OC)cc4c2cc1OC)C(c1sccc1C)CC(=O)N3` (stereo not drawn), the IC50 was above 20 µM.
Same read-out and setting: the same measure for `COc1cc2c3c(c4cc(OC)c(OC)cc4c2cc1OC)C(c1ccc(C)cc1)CC(=O)N3` (stereo not drawn): above 20 µM; for `COc1cc2c3c(c4cc(OC)c(OC)cc4c2cc1OC)C(c1cccs1)CC(=O)N3` (stereo not drawn): 18.9 µM.
Regarding `COc1cc2c3c(c4cc(OC)c(OC)cc4c2cc1OC)C(c1ccc2c(c1)OCCO2)CC(=O)N3` (stereo not drawn), the IC50 is above 20 µM.
The same measure, in the same setting: as for `COc1cc2c3c(c4cc(OC)c(OC)cc4c2cc1OC)C(c1cccc(C(F)(F)F)c1)CC(=O)N3` (stereo not drawn), the figure is 18.7 µM; as for `COc1cc2c3c(c4cc(OC)c(OC)cc4c2cc1OC)C(c1ccc(F)cc1)CC(=O)N3` (stereo not drawn), 17.4 µM.
Same read-out and setting: as for `COc1cc2c3c(c4cc(OC)c(OC)cc4c2cc1OC)C(c1cccc(Br)c1)CC(=O)N3` (stereo not drawn), the figure is above 20 µM; as for `COc1cc2c3c(c4cc(OC)c(OC)cc4c2cc1OC)C(c1ccc(F)c(F)c1)CC(=O)N3` (stereo not drawn), 17.9 µM.

The subject of a further experiment is MCF7. Kind of experiment: Cytotoxicity against human MCF7 cells assessed as cell growth inhibition after 48 hrs by MTT assay. The settings on record: MCF7, 48 h. The experiment is classed as functional, cell-based. A digest of the protocol: as §1
Regarding `COc1cc2c3c(c4cc(OC)c(OC)cc4c2cc1OC)C(c1sccc1C)CC(=O)N3` (stereo not drawn), the concentration for half-maximal inhibition (IC50) was above 20 µM.
On to `COc1cc2c3c(c4cc(OC)c(OC)cc4c2cc1OC)C(c1ccc(C)cc1)CC(=O)N3` (stereo not drawn), for which the IC50 was above 20 µM.
Same read-out and setting: as for `COc1cc2c3c(c4cc(OC)c(OC)cc4c2cc1OC)C(c1cccs1)CC(=O)N3` (stereo not drawn), the figure is above 20 µM; as for `COc1cc2c3c(c4cc(OC)c(OC)cc4c2cc1OC)C(c1ccc2c(c1)OCCO2)CC(=O)N3` (stereo not drawn), above 20 µM; as for `COc1cc2c3c(c4cc(OC)c(OC)cc4c2cc1OC)C(c1cccc(C(F)(F)F)c1)CC(=O)N3` (stereo not drawn), above 20 µM.
Same read-out and setting: as for `COc1cc2c3c(c4cc(OC)c(OC)cc4c2cc1OC)C(c1ccc(F)cc1)CC(=O)N3` (stereo not drawn), the figure is 12.2 µM; as for `COc1cc2c3c(c4cc(OC)c(OC)cc4c2cc1OC)C(c1cccc(Br)c1)CC(=O)N3` (stereo not drawn), above 20 µM.
The same measure, in the same setting: as for `COc1cc([C@@H]2c3cc4c(cc3[C@@H](O[C@@H]3O[C@@H]5CO[C@@H](C)O[C@H]5[C@H](O)[C@H]3O)[C@H]3COC(=O)[C@H]23)OCO4)cc(OC)c1O` [ETOPOSIDE], the figure is 2.03 µM; as for `COc1cc2c3c(c4cc(OC)c(OC)cc4c2cc1OC)C(c1ccc(F)c(F)c1)CC(=O)N3` (stereo not drawn), above 20 µM.
